Measurements reported in ChEMBL document CHEMBL1150347, “A prodomain peptide of Plasmodium falciparum cysteine protease (falcipain-2) inhibits malaria parasite development” (J Med Chem, 2008).
pKi: −log10 of the molar value. Blank lines part the entries; values can stand above or below the molecule they belong to. The source made the active and inactive calls. The calls are words filed in the database; no cut-off is given here. Residues, ends and D or L forms follow the SMILES beside them.

Experiments:
[1] = biological target: T1, Falcipain 2 (Plasmodium falciparum) (UniProt Q9N6S8); test: Inhibition of Plasmodium falciparum falcipain-2 in RBC assessed as hemoglobin degradation after 24 hrs by SDS-PAGE
T1 sequence (whole entry): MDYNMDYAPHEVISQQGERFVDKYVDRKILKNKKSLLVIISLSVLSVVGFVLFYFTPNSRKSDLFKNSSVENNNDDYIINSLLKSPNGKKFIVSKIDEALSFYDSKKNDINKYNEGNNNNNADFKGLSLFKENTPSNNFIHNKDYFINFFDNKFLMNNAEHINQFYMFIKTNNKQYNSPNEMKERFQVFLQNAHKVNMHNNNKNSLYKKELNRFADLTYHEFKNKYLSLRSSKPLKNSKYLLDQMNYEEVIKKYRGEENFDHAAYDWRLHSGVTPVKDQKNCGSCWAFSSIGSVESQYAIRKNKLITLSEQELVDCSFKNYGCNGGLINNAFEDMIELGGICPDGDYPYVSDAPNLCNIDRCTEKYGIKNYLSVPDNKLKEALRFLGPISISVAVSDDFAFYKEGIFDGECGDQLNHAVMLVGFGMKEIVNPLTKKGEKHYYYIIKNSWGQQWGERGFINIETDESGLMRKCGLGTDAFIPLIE
Outline: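 Ring-stage P. falciparum treated 24 h. Infected RBCs lysed with 0.15% saponin in PBS on ice for 10 min, then washed three times with cold PBS. About 1 × 10^6 parasites per lane run on 15% SDS-PAGE in Laemmli buffer; Coomassie staining used to look for undigested hemoglobin.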

[2] = biological target: T1, Falcipain 2 (Plasmodium falciparum); test: Inhibition of Plasmodium falciparum 3D7 falcipain-2 in RBC assessed as Z-FR-AMC substrate hydrolysis by confocal microscopy relative to control; settings: concentration not given here
Outline: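 3D7 cultures at 4-5% parasitemia given FITC-labelled peptide for 10 h at 24-28 h post-invasion. After washing in complete medium, Z-F-R-AMC added for 10 min. Confocal imaging: FITC excitation 488 nm, emission 505-530 nm; released AMC captured through a UV band-pass filter. Fluorescence averaged over selected whole parasites and compared with untreated infected cells.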

Plasmodium falciparum [3] = test: Growth inhibition at 24 hrs of Plasmodium falciparum 3D7 by [3H]hypoxanthine uptake; type: functional, organism-based
Outline: (§1)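 Synchronized ring-stage P. falciparum-infected RBCs incubated 24 h with a range of peptide concentrations, with OVA peptide as control. About 1 µCi [3H]hypoxanthine added per well and cultures kept a further 24 h. Cells harvested and incorporated label counted by scintillation.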

Falcipain 2 = biological target: T2, Falcipain 2 (Plasmodium falciparum, UniProt Q9N6S8); test: (§2) Inhibition of Plasmodium falciparum recombinant falcipain-2
T2 sequence (Q9N6S8 whole entry): T1 sequence (whole entry)
Outline: (§3)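 Refolded recombinant falcipain-2 at 200 nM, preincubated with peptide for 10 min at room temperature. Z-F-R-AMC then added at 7 µM in 100 mM sodium acetate pH 5.5 with 10 mM DTT. AMC release (ex 355/em 460 nm) followed for 30 min at room temperature. Km/Vmax from varied substrate; Ki from double-reciprocal plot; three experiments.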

Plasmodium falciparum [4] = test: Inhibition of Plasmodium falciparum recombinant falcipain-1
Outline: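 Active recombinant falcipain-1 incubated with prodomain peptide; protease activity read as fluorescence from Z-FR-AMC cleavage at pH 5.5, followed over 30 min. Three independent sets of experiments.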

Plasmodium falciparum [5] = test: Growth inhibition at 24 hrs of Plasmodium falciparum 3D7 at 100 uM by [3H]hypoxanthine uptake; type: functional; outline: as §1
Plasmodium falciparum [6] = test: Growth inhibition after 10 hrs of Plasmodium falciparum expressing KAHRP-His-GFP at 100 uM; type: functional, organism-based
Outline: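 KAHRP(-His)-GFP transgenic line, kept on 0.25 nM WR99210, sorbitol-synchronized, cultured in human RBCs (4% hematocrit) in RPMI. Peptide added at the ring stage. GFP fluorescence imaged after 3 h and 10 h of treatment, with bright field and DAPI; growth arrest read as loss of GFP signal.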

Plasmodium falciparum [7] = test: Growth inhibition as abnormal food vacuole formation after 36 hrs in Plasmodium falciparum trophozoite infected erythrocytes; type: functional, organism-based
Plasmodium falciparum [8] = test: Growth inhibition as merozoite release after 36 hrs in Plasmodium falciparum infected erythrocytes; type: functional, organism-based
Plasmodium falciparum [9] = test: Growth inhibition as reduced parasitaemia at 24 hrs for Plasmodium falciparum 3D7 by Giemsa-stained smear counting; parameters: scale not given: the % may be the effect or the level left
[10] = biological target: T1, Falcipain 2 (Plasmodium falciparum); test: as §2; outline: as §3

Activity [1]: Active
Compound: CC(C)C[C@H](NC(=O)[C@H]1O[C@@H]1C(=O)O)C(=O)NCCCCN=C(N)N

Compound: CC[C@H](C)[C@H](NC(=O)[C@H](Cc1ccccc1)NC(=O)[C@H](CCSC)NC(=O)[C@H](Cc1ccc(O)cc1)NC(=O)[C@H](Cc1ccccc1)NC(=O)[C@H](CCC(N)=O)NC(=O)[C@H](CC(N)=O)NC(=O)[C@@H](NC(=O)[C@H](Cc1cnc[nH]1)NC(=O)[C@H](CCC(=O)O)NC(=O)[C@H](C)NC(=O)[C@H](CC(N)=O)NC(=O)[C@H](CC(N)=O)NC(=O)[C@H](CCSC)NC(=O)[C@H](CC(C)C)NC(=S)Nc1cccc2c1C(=O)OC21c2ccccc2Oc2cc(O)ccc21)[C@@H](C)CC)C(=O)O (some centres not stated)
inhibition [2]: 50%

Compound: CSCC[C@H](NC(=O)[C@H](CC(N)=O)NC(=O)[C@@H](NC(=O)[C@H](CCCCN)NC(=O)[C@H](Cc1c[nH]cn1)NC(=O)[C@H](C)NC(=O)[C@H](CC(N)=O)NC(=O)[C@H](CCC(N)=O)NC(=O)[C@H](CC(C)C)NC(=O)[C@H](Cc1ccccc1)NC(=O)[C@@H](NC(=O)[C@H](CCC(N)=O)NC(=O)[C@H](Cc1ccccc1)NC(=O)[C@H](CCCNC(=N)N)NC(=O)[C@H](CCC(=O)O)NC(=O)[C@H](CCCCN)NC(=O)[C@H](CCSC)NC(=O)[C@@H](N)CCC(=O)O)C(C)C)C(C)C)C(=O)N[C@@H](Cc1c[nH]cn1)C(=O)N[C@@H](CC(N)=O)C(=O)O (H-EMKERFQVFLQNAHKVNMHN-OH)
Activity (Plasmodium falciparum [3]): inactive

Compound: CC[C@H](C)[C@H](NC(=O)[C@H](Cc1ccccc1)NC(=O)[C@H](CCSC)NC(=O)[C@H](Cc1ccc(O)cc1)NC(=O)[C@H](Cc1ccccc1)NC(=O)[C@H](CCC(N)=O)NC(=O)[C@H](CC(N)=O)NC(=O)[C@@H](NC(=O)[C@H](Cc1c[nH]cn1)NC(=O)[C@H](CCC(=O)O)NC(=O)[C@H](C)NC(=O)[C@H](CC(N)=O)NC(=O)[C@H](CC(N)=O)NC(=O)[C@H](CCSC)NC(=O)[C@@H](N)CC(C)C)[C@@H](C)CC)C(=O)O (H-LMNNAEHINQFYMFI-OH)
pKi (Falcipain 2): 5.42 | Activity (Plasmodium falciparum [4]): inactive | inhibition at 100 µM (Plasmodium falciparum [5]): 50% | Activity (Plasmodium falciparum [6]): Active | Activity (Plasmodium falciparum [7]): Active | Activity (Plasmodium falciparum [8]): Active | Activity [1]: Active | Activity (Plasmodium falciparum [9]): 50%

Compound: CC[C@H](C)[C@H](NC(=O)[C@H](Cc1ccccc1)NC(=O)[C@@H](NC(=O)[C@H](Cc1ccc(O)cc1)NC(=O)[C@H](Cc1ccccc1)NC(=O)[C@H](CCC(N)=O)NC(=O)[C@H](CC(N)=O)NC(=O)[C@@H](NC(=O)[C@H](Cc1c[nH]cn1)NC(=O)[C@H](CCC(=O)O)NC(=O)[C@@H](NC(=O)[C@H](CC(N)=O)NC(=O)[C@H](CC(N)=O)NC(=O)[C@H](CCSC)NC(=O)[C@@H](N)CC(C)C)C(C)C)[C@@H](C)CC)[C@@H](C)O)C(=O)O (H-LMNNVEHINQFYTFI-OH)
Activity [10]: Active

Compound: CC(C)C[C@H](NC(=O)[C@H](Cc1ccccc1)NC(=O)[C@@H](NC(=O)[C@H](CCC(N)=O)NC(=O)[C@H](Cc1ccccc1)NC(=O)[C@@H](N)CCCNC(=N)N)C(C)C)C(=O)N[C@@H](CCC(N)=O)C(=O)N[C@@H](CC(N)=O)C(=O)N[C@@H](C)C(=O)N[C@@H](Cc1c[nH]cn1)C(=O)N[C@@H](CCCCN)C(=O)N[C@H](C(=O)O)C(C)C (H-RFQVFLQNAHKV-OH)
Activity (Plasmodium falciparum [3]): inactive

Compound: CC[C@H](C)[C@H](NC(=O)[C@H](CCSC)NC(=O)[C@H](Cc1ccc(O)cc1)NC(=O)[C@H](Cc1ccccc1)NC(=O)[C@H](CCC(N)=O)NC(=O)[C@H](CC(N)=O)NC(=O)[C@@H](NC(=O)[C@H](Cc1cnc[nH]1)NC(=O)[C@H](CCC(=O)O)NC(=O)[C@H](C)NC(=O)[C@H](CC(N)=O)NC(=O)[C@H](CC(N)=O)NC(=O)[C@H](CCSC)NC(=O)[C@H](CC(C)C)NC(=O)[C@H](CCCCN)NC(=O)[C@H](CCCCN)NC(=O)[C@H](Cc1c[nH]c2ccccc12)NC(=O)[C@H](CCCCN)NC(=O)[C@H](CCSC)NC(=O)[C@H](CCCNC(=N)N)NC(=O)[C@H](CCCNC(=N)N)NC(=O)[C@H](CC(N)=O)NC(=O)[C@H](CCC(N)=O)NC(=O)[C@H](Cc1ccccc1)NC(=O)[C@H](Cc1c[nH]c2ccccc12)NC(=O)[C@@H](NC(=O)[C@H](CCCCN)NC(=O)[C@@H](NC(=O)[C@H](CCC(N)=O)NC(=O)[C@@H](N)CCCNC(=N)N)[C@@H](C)CC)[C@@H](C)CC)[C@@H](C)CC)C(=O)O (H-RQIKIWFQNRRMKWKKLMNNAEHINQFYMI-OH)
Activity (Plasmodium falciparum [9]): 50%

Compound: CC[C@H](C)[C@H](N)C(=O)N[C@@H](CO)C(=O)N[C@@H](CCC(N)=O)C(=O)N[C@@H](C)C(=O)N[C@H](C(=O)N[C@@H](Cc1cnc[nH]1)C(=O)N[C@@H](C)C(=O)N[C@@H](C)C(=O)N[C@@H](Cc1cnc[nH]1)C(=O)N[C@@H](C)C(=O)N[C@@H](CCC(=O)O)C(=O)N[C@H](C(=O)N[C@@H](CC(N)=O)C(=O)N[C@@H](CCC(=O)O)C(=O)N[C@@H](C)C(=O)NCC(=O)N[C@@H](CCCNC(=N)N)C(=O)O)[C@@H](C)CC)C(C)C [ovalbumin peptide] (H-ISQAVHAAHAEINEAGR-OH)
Activity [10]: inactive | inhibition at 100 µM (Plasmodium falciparum [5]): 80% | Activity (Plasmodium falciparum [3]): inactive
